Laboratory results published in ChEMBL document CHEMBL2169835, “Flavonoid dimers as novel, potent antileishmanial agents” (J Med Chem, 2012).

Columns and labels:
[1] = system: Leishmania donovani; test: Antimicrobial activity against wild-type Leishmania donovani AG83 promastigote assessed as inhibition of parasite growth after 72 hrs by MTS assay; assay type: functional, organism-based; details: AG83, 72 h
In short: (§1)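 Promastigotes were grown in Schneider's medium pH 6.9 with 10% heat-inactivated FBS at 27 °C, seeded at 1 × 10^5 per well, and exposed to serial concentrations for 72 h at 27 °C. Compounds were in DMSO (≤1% final) or water. MTS:PMS (20:1) was added for 4 h, then OD490 was read.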

[2] = system: RAW264.7; test: Cytotoxicity against mouse RAW264.7 cells after 72 hrs by MTS assay; assay type: cell-based; details: RAW264.7, 72 h
In short: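 RAW 264.7 murine macrophage line was plated at 1 × 10^4 cells per well in supplemented DMEM. Cells received a graded compound series for 72 h at 37 °C, 5% CO2, with a maximum of 1% DMSO. Viability was measured by MTS with PMS coupling at OD 490 nm, as percent of untreated control. The IC50 was the concentration reducing OD by half, given as mean ± SEM, N = 1–4.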

[3] = system: Leishmania donovani; test: Antimicrobial activity against SSG-resistant Leishmania donovani 39 promastigote assessed as inhibition of parasite growth after 72 hrs by MTS assay; assay type: functional, organism-based; details: Leishmania donovani, 39, 72 h
In short: as §1, with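 “read. Survival was % of untreated control; IC50 = concentration halving OD; N = 1−4.” for “read.”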

[4] = system: Leishmania donovani; test: Antimicrobial activity against pentamidine-resistant Leishmania donovani AG83PentR50 promastigote assessed as inhibition of parasite growth after 72 hrs by MTS assay; assay type: functional, organism-based; details: AG83PentR50, 72 h
In short: as §1, with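 “read. Survival was % of untreated control; IC50 = concentration halving OD; N = 1−4.” for “read.”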

| Structure (SMILES) | IC50 [1] [µM] | IC50 [2] [µM] | IC50 [3] [µM] | IC50 [4] [µM] |
| --- | --- | --- | --- | --- |
| O=c1cc(-c2ccc(OCCOCCN(CCOCCOc3ccc(-c4cc(=O)c5ccccc5o4)cc3)Cc3ccc(F)cc3)cc2)oc2ccccc12 | > 100 | – | – | – |
| Cc1ccc2c(=O)cc(-c3ccc(OCCOCCOCCOCCOCCOc4ccc(-c5cc(=O)c6ccc(C)cc6o5)cc4)cc3)oc2c1 | 4.4 | > 80 | 7.9 | 3.8 |
| O=c1cc(-c2ccc(OCCOCCOCCOCCOCCOc3ccc(-c4cc(=O)c5ccccc5o4)cc3)cc2)oc2ccccc12 | 5.3 | 8.9 | 7.8 | 10.4 |
| O=c1cc(-c2ccc(OCCOCCOCCOCCOCCOCCOCCOc3ccc(-c4cc(=O)c5ccccc5o4)cc3)cc2)oc2ccccc12 | 6.2 | 4.8 | 10.3 | 7.3 |
| O=c1cc(-c2ccc(OCCOCCN(CCOCCOc3ccc(-c4cc(=O)c5ccccc5o4)cc3)Cc3ccccc3)cc2)oc2ccccc12 | 8.4 | > 79 | 12.3 | – |
| Cc1ccc2c(=O)cc(-c3ccc(OCCOCCOCCOCCOCCOCCOc4ccc(-c5cc(=O)c6ccc(C)cc6o5)cc4)cc3)oc2c1 | 6.7 | 5.3 | 5.3 | 4.1 |
| O=c1cc(-c2ccc(OCCOCCN(CCOCCOc3ccc(-c4cc(=O)c5ccccc5o4)cc3)Cc3cccc(F)c3)cc2)oc2ccccc12 | > 100 | – | – | – |
| O=c1cc(-c2ccc(OCCOCCOCCOCCOCCOCCOc3ccc(-c4cc(=O)c5c(O)cc(O)cc5o4)cc3)cc2)oc2cc(O)cc(O)c12 | > 24 | – | 1.4 | 11.8 |
| Cc1c(-c2ccc(OCCOCCOCCOCCOCCOCCOc3ccc(-c4oc5ccccc5c(=O)c4C)cc3)cc2)oc2ccccc2c1=O | 1.9 | 2.3 | 2.8 | 2.5 |
| CCOC(=O)CCN(CCOCCOc1ccc(-c2cc(=O)c3ccccc3o2)cc1)CCOCCOc1ccc(-c2cc(=O)c3ccccc3o2)cc1 | 3.8 | 16 | 6.6 | – |
| O=c1cc(-c2ccc(OCCOCCOCCOCCOc3ccc(-c4cc(=O)c5ccccc5o4)cc3)cc2)oc2ccccc12 | > 24 | > 100 | > 24 | > 24 |
| O=c1cc(-c2ccc(OCCOCCOCCOCCOCCOCCOCCOCCOc3ccc(-c4cc(=O)c5ccccc5o4)cc3)cc2)oc2ccccc12 | 5 | 4.4 | 4.6 | 6 |
| O=c1cc(-c2ccc(OCCOCCN(CCCc3ccccc3)CCOCCOc3ccc(-c4cc(=O)c5ccccc5o4)cc3)cc2)oc2ccccc12 | 8.9 | 85 | 18.4 | – |
| O=c1cc(-c2ccc(OCCOCCOCCOCCOCCOc3ccc(-c4cc(=O)c5ccc(F)cc5o4)cc3)cc2)oc2cc(F)ccc12 | 4.1 | > 100 | 4.8 | 3.7 |
| COC(=O)c1ccc(CN(CCOCCOc2ccc(-c3cc(=O)c4ccccc4o3)cc2)CCOCCOc2ccc(-c3cc(=O)c4ccccc4o3)cc2)cc1 | > 100 | 45.7 | > 100 | – |
| Cc1ccc2oc(-c3ccc(OCCOCCOCCOCCOCCOc4ccc(-c5cc(=O)c6cc(C)ccc6o5)cc4)cc3)cc(=O)c2c1 | > 24 | > 100 | 4.3 | > 24 |
| O=c1cc(-c2ccc(OCCOCCN(CCO)CCOCCOc3ccc(-c4cc(=O)c5ccccc5o4)cc3)cc2)oc2ccccc12 | 3.2 | 6.4 | 7.2 | – |
| O=c1cc(-c2ccc(OCCOCCOCCOc3ccc(-c4cc(=O)c5c(O)cc(O)cc5o4)cc3)cc2)oc2cc(O)cc(O)c12 | 5.6 | > 200 | 2.7 | 6.7 |
| O=c1cc(-c2ccc(OCCOCCNCCOCCOc3ccc(-c4cc(=O)c5ccccc5o4)cc3)cc2)oc2ccccc12 | 3.3 | 2.1 | 2.3 | 1.1 |
| CC(C)(C)OC(=O)N(CCOCCOc1ccc(-c2cc(=O)c3ccccc3o2)cc1)CCOCCOc1ccc(-c2cc(=O)c3ccccc3o2)cc1 | 3.2 | > 100 | 1.6 | 1.1 |
| CCN(CCOCCOc1ccc(-c2cc(=O)c3ccccc3o2)cc1)CCOCCOc1ccc(-c2cc(=O)c3ccccc3o2)cc1 | 3.2 | 8.3 | 5.5 | – |
| O=c1cc(-c2ccc(OCCOCCOCCOc3ccc(-c4cc(=O)c5ccccc5o4)cc3)cc2)oc2ccccc12 | > 24 | > 95 | > 24 | > 24 |
| O=c1cc(-c2ccc(OCCOCCN(CCOCCOc3ccc(-c4cc(=O)c5ccccc5o4)cc3)Cc3ccc([N+](=O)[O-])cc3)cc2)oc2ccccc12 | > 100 | 70.3 | > 100 | – |

| Structure (SMILES) | IC50 [1] [µM] | IC50 [2] [µM] | IC50 [3] [µM] | IC50 [4] [µM] |
| --- | --- | --- | --- | --- |
| O=c1cc(-c2ccc(OCCOCCOCCOCCOCCOCCOc3ccc(-c4cc(=O)c5ccccc5o4)cc3)cc2)oc2ccccc12 | 4.8 | 7.1 | 4.3 | 4.9 |
| CS(=O)(=O)N(CCOCCOc1ccc(-c2cc(=O)c3ccccc3o2)cc1)CCOCCOc1ccc(-c2cc(=O)c3ccccc3o2)cc1 | 0.75 | 96 | 0.9 | – |
| Cc1ccc2c(=O)cc(-c3ccc(OCCOCCOCCOCCOc4ccc(-c5cc(=O)c6ccc(C)cc6o5)cc4)cc3)oc2c1 | > 24 | 88.6 | > 24 | > 24 |
| Cc1ccc2oc(-c3ccc(OCCOCCOCCOCCOCCOCCOc4ccc(-c5cc(=O)c6cc(C)ccc6o5)cc4)cc3)cc(=O)c2c1 | 2.2 | > 100 | 3.6 | > 24 |
| O=c1cc(-c2ccc(OCCOCCOCCOCCOCCOc3ccc(-c4cc(=O)c5c(O)cc(O)cc5o4)cc3)cc2)oc2cc(O)cc(O)c12 | 2.3 | > 200 | 1.8 | 2.6 |
| Cc1c(-c2ccc(OCCOCCOCCOCCOCCOc3ccc(-c4oc5ccccc5c(=O)c4C)cc3)cc2)oc2ccccc2c1=O | 4.8 | 3.1 | 4.2 | 4.6 |
| O=c1cc(-c2ccc(OCCOCCOCCOCCOc3ccc(-c4cc(=O)c5ccc(F)cc5o4)cc3)cc2)oc2cc(F)ccc12 | 2.6 | > 200 | 2.4 | 2.3 |
| Cc1ccc2oc(-c3ccc(OCCOCCOCCOCCOc4ccc(-c5cc(=O)c6cc(C)ccc6o5)cc4)cc3)cc(=O)c2c1 | > 24 | > 100 | > 24 | > 24 |
| O=c1cc(-c2ccc(OCCOCCOCCOCCOCCOCCOCCOCCOCCOc3ccc(-c4cc(=O)c5ccccc5o4)cc3)cc2)oc2ccccc12 | 9.4 | 8.1 | 8.6 | 10.6 |
| O=c1cc(-c2ccc(OCCOCCOCCOCCOCCOCCOc3ccc(-c4cc(=O)c5ccc(F)cc5o4)cc3)cc2)oc2cc(F)ccc12 | 4.2 | 7.8 | 4.2 | 4.6 |
| O=C(O)CCC(=O)N(CCOCCOc1ccc(-c2cc(=O)c3ccccc3o2)cc1)CCOCCOc1ccc(-c2cc(=O)c3ccccc3o2)cc1 | > 100 | 65 | > 100 | 27 |
| CCc1ccc2oc(-c3ccc(OCCOCCOCCOCCOCCOc4ccc(-c5cc(=O)c6cc(CC)ccc6o5)cc4)cc3)cc(=O)c2c1 | 4.7 | > 200 | 4.6 | 6.3 |
| O=c1cc(-c2ccc(OCCOCCN(CCOCCOc3ccc(-c4cc(=O)c5ccccc5o4)cc3)Cc3ccccc3F)cc2)oc2ccccc12 | > 100 | – | – | – |
| O=c1cc(-c2ccc(OCCOCCOc3ccc(-c4cc(=O)c5ccccc5o4)cc3)cc2)oc2ccccc12 | > 24 | > 100 | > 24 | > 24 |
| O=c1cc(-c2ccc(OCCOCCN(CCOCCOc3ccc(-c4cc(=O)c5ccccc5o4)cc3)Cc3cc(F)c(F)c(F)c3)cc2)oc2ccccc12 | 33.3 | – | – | – |
| O=c1cc(-c2ccc(OCCOCCOCCOCCOc3ccc(-c4cc(=O)c5c(O)cc(O)cc5o4)cc3)cc2)oc2cc(O)cc(O)c12 | 2.2 | > 200 | 1.9 | 3.1 |
| Cc1ccc(S(=O)(=O)N(CCOCCOc2ccc(-c3cc(=O)c4ccccc4o3)cc2)CCOCCOc2ccc(-c3cc(=O)c4ccccc4o3)cc2)cc1 | 100 | > 100 | > 100 | – |
| Cc1c(-c2ccc(OCCOCCOCCOCCOc3ccc(-c4oc5ccccc5c(=O)c4C)cc3)cc2)oc2ccccc2c1=O | 6.9 | 8.1 | > 19 | > 20 |
| O=c1cc(-c2ccc(OCCOCCN(CCOCCOc3ccc(-c4cc(=O)c5ccccc5o4)cc3)Cc3ccc(C(F)(F)F)cc3)cc2)oc2ccccc12 | 14.1 | – | – | – |
| O=c1cc(-c2ccc(OCCOCCOCCOCCOc3ccc(-c4cc(=O)c5c(O)cccc5o4)cc3)cc2)oc2cccc(O)c12 | > 24 | – | > 24 | – |
| O=c1c(O)c(-c2ccc(OCCOCCOCCOCCOc3ccc(-c4oc5ccccc5c(=O)c4O)cc3)cc2)oc2ccccc12 | > 24 | – | > 24 | – |
| O=c1cc(-c2ccc(OCCOCCN(CCOCCOc3ccc(-c4cc(=O)c5ccccc5o4)cc3)Cc3ccnc4ccccc34)cc2)oc2ccccc12 | 20.4 | – | – | – |
